Reference: paper PMC4401318 (ACS Chemical Neuroscience, 2015)
“Also recorded” adds a separate entry of the source. Marks after values point to notes of the source that are not given here.

Experiments:
DOP receptor [1] = biological target: T1, DOP receptor (Homo sapiens, UniProt P41143); experiment: Radioligand competition binding, DOP
KOP receptor [2] = biological target: T2, KOP receptor (Homo sapiens, UniProt P41145); experiment: Radioligand competition binding, KOP
KOP receptor [3] = biological target: T2, KOP receptor; experiment: biochemical
MOP receptor [4] = biological target: T3, MOP receptor (Homo sapiens, UniProt P35372); experiment: biochemical
DOP receptor [5] = biological target: T1, DOP receptor; experiment: [35S]GTPγS binding stimulation; type: biochemical; settings: for [35S]GTPγS DOP % stim: compared to standard agonist DPDPE
NOP receptor [6] = biological target: T4, NOP receptor (Homo sapiens, UniProt P41146); experiment: [35S]GTPγS binding stimulation; type: biochemical; settings: for intrinsic (agonist) activity in [35S]GTPγS assay at any of the opioid receptors: NOP, KOP, MOP and DOP, up to 10 μM; for [35S]GTPγS NOP % stim: compared to standard agonist N/OFQ
MOP receptor [7] = biological target: T3, MOP receptor; type: biochemical
NOP receptor [8] = biological target: T4, NOP receptor; experiment: Radioligand competition binding, NOP
KOP receptor [9] = biological target: T2, KOP receptor; experiment: Inhibition of agonist-stimulated [35S]GTPγS binding, KOP; type: biochemical; settings: agonist U69,593 concentration-response curves; listed as AT-076
Procedure, shortened: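 CHO cells stably expressing human KOP cDNA, grown in DMEM/10% FBS with 0.4 mg/mL G418. Membranes were washed into 20 mM HEPES, 10 mM MgCl2, 100 mM NaCl, pH 7.4. Membranes (8–15 μg protein) were incubated 60 min at 25 °C with 50 pM [35S]GTPγS and 10 μM GDP. U69,593 concentration–response curves were run at several fixed test-compound concentrations. Binding was read by filtration and scintillation counting. Antagonism type was assigned by Schild regression.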

NOP receptor [10] = biological target: T4, NOP receptor; experiment: Inhibition of agonist-stimulated [35S]GTPγS binding, NOP; type: biochemical; settings: for nature of antagonism at NOP: agonist nociceptin concentration-response curves
DOP receptor [11] = biological target: T1, DOP receptor; experiment: Inhibition of agonist-stimulated [35S]GTPγS binding, DOP; type: biochemical
MOP receptor [12] = biological target: T3, MOP receptor; settings: cited from earlier work
KOP receptor [13] = biological target: T2, KOP receptor; settings: agonist U69,593; ref 4b; cited from earlier work
DOP receptor [14] = biological target: T1, DOP receptor; settings: agonist DPDPE; ref 4b; cited from earlier work

C[C@H]1CN(C2CCCCCCC2)CC[C@@]1(C)c1cccc(O)c1 [Compound 3, 3-((3R,4R)-1-Cyclooctyl-3,4-dimethylpiperidin-4-yl)phenol]
Ki (DOP receptor [1]): 2910 ± 834 nM
Ki (KOP receptor [2]): 68.1 ± 2.21 nM
EC50 (KOP receptor [3]): > 10000 nM
[35S]GTPγS KOP % stim (KOP receptor [3]): 0%

C[C@H]1CN(C[C@H]2Cc3ccc(O)cc3CN2)CC[C@@]1(C)c1cccc(O)c1 [Compound 4, (R)-3-(((3R,4R)-4-(3-Hydroxyphenyl)-3,4-dimethylpiperidin-1-yl)methyl)-1,2,3,4-tetrahydroisoquinolin-7-ol]
Ki (DOP receptor [1]): 205 nM
Ki (KOP receptor [2]): 410 ± 130 nM
EC50 (MOP receptor [4]): > 10000 nM
[35S]GTPγS MOP % stim (MOP receptor [4]): 0%

C[C@H]1CN(C[C@H]2Cc3ccccc3CN2)CC[C@@]1(C)c1cccc(O)c1 [Compound 5, 3-((3R,4R)-3,4-Dimethyl-1-(((R)-1,2,3,4-tetrahydroisoquinolin-3-yl)methyl)piperidin-4-yl)phenol]
Ki (DOP receptor [1]): 38.8 ± 9.9 nM
Ki (KOP receptor [2]): 19.5 ± 6.6 nM
EC50 (MOP receptor [4]): > 10000 nM
[35S]GTPγS MOP % stim (MOP receptor [4]): 0%
EC50 (KOP receptor [3]): > 10000 nM
[35S]GTPγS KOP % stim (KOP receptor [3]): 0%
EC50 (DOP receptor [5]): > 10000 nM
[35S]GTPγS DOP % stim (DOP receptor [5]): 0%
EC50 (NOP receptor [6]): > 10000 nM
intrinsic (agonist) activity in [35S]GTPγS assay at any of the opioid receptors (NOP receptor [6]): no intrinsic activity
[35S]GTPγS NOP % stim (NOP receptor [6]): 0%

CC(C)[C@@H](CN1CCC(c2cccc(O)c2)CC1)NC(=O)[C@H]1Cc2ccc(O)cc2CN1 [Compound 6, (R)-7-Hydroxy-N-((S)-1-(4-(3-hydroxyphenyl)piperidin-1-yl)-3-methylbutan-2-yl)-1,2,3,4-tetrahydroisoquinoline-3-carboxamide]
Ke more potent than that of JDTic (MOP receptor [7]; at the MOP and DOP receptors): 3–6 fold
nature of antagonism at MOP (MOP receptor [7]; listed as AT-076): competitive antagonist; also recorded: competitive antagonism
EC50 (MOP receptor [4]): > 10000 nM
[35S]GTPγS MOP % stim (MOP receptor [4]): 0%
EC50 (KOP receptor [3]): > 10000 nM
[35S]GTPγS KOP % stim (KOP receptor [3]): 0%
EC50 (DOP receptor [5]): > 10000 nM
[35S]GTPγS DOP % stim (DOP receptor [5]): 0%
increase in NOP binding affinity compared with JDTic (NOP receptor [8]; ratio of Ki): 10 fold
nature of antagonism at KOP (KOP receptor [9]): noncompetitive antagonist profile; also recorded: insurmountable antagonism
nature of antagonism at NOP (NOP receptor [10]; listed as AT-076): noncompetitive antagonist profile; also recorded: insurmountable antagonism
Kb (DOP receptor [11]): 24.9 ± 13 nM
nature of antagonism at DOP (DOP receptor [11]; agonist DPDPE concentration-response curves, listed as AT-076): competitive antagonist; also recorded: competitive antagonism
intrinsic (agonist) activity in [35S]GTPγS assay at any of the opioid receptors (NOP receptor [6]): no intrinsic (agonist) activity
[35S]GTPγS NOP % stim (NOP receptor [6]): 0%

CC(C)[C@@H](CN1CCC(c2cccc(O)c2)CC1)NC(=O)[C@H]1Cc2ccccc2CN1 [Compound 7, (R)-N-((S)-1-(4-(3-Hydroxyphenyl)piperidin-1-yl)-3-methylbutan-2-yl)-1,2,3,4-tetrahydroisoquinoline-3-carboxamide]
Ki (DOP receptor [1]): 1400 ± 111 nM
Ki (KOP receptor [2]): 100 ± 0.9 nM
EC50 (KOP receptor [3]): > 10000 nM
[35S]GTPγS KOP % stim (KOP receptor [3]): 0%
EC50 (NOP receptor [6]): > 10000 nM
[35S]GTPγS NOP % stim (NOP receptor [6]): 7.0 ± 3.2%

CC(C)[C@@H](CN1CCC(c2ccccc2)CC1)NC(=O)[C@H]1Cc2ccc(O)cc2CN1 [Compound 8, (R)-7-Hydroxy-N-((S)-3-methyl-1-(4-phenylpiperidin-1-yl)butan-2-yl)-1,2,3,4-tetrahydroisoquinoline-3-carboxamide]
Ki (DOP receptor [1]): > 10000 nM
Ki (KOP receptor [2]): 2.15 ± 0.82 nM
[35S]GTPγS MOP % stim (MOP receptor [4]): 0%
EC50 (KOP receptor [3]): 408 ± 41 nM
[35S]GTPγS KOP % stim (KOP receptor [3]): 72.3 ± 4%
Ki (NOP receptor [8]): 10.9 ± 2.14 nM
EC50 (NOP receptor [6]): 53.3 ± 12.1 nM
[35S]GTPγS NOP % stim (NOP receptor [6]): 18.3 ± 1.3%

CC(C)[C@@H](CN1CC[C@@](C)(c2cccc(O)c2)[C@@H](C)C1)NC(=O)[C@H]1Cc2ccc(O)cc2CN1 [JDTic, (3R)-7-hydroxy-N-((1S)-1-{[(3R,4R)-4-(3-hydroxyphenyl)-3,4-dimethyl-1-piperidinyl]methyl}-2-methylpropyl)-1,2,3,4-tetrahydro-3-isoquinolinecarboxamide, reference compound]
Ke MOP (antagonist potency) (MOP receptor [12]): 3.41 ± 0.36 ^f nM
[35S]GTPγS MOP % stim (MOP receptor [4]): 0%
Ke KOP (antagonist potency) (KOP receptor [13]): 0.01 ± 0.00 ^f nM
[35S]GTPγS KOP % stim (KOP receptor [3]): 0%
[35S]GTPγS DOP % stim (DOP receptor [5]): 0%
Kb (NOP receptor [10]): 680.2 ± 2.35 nM
nature of antagonism at NOP (NOP receptor [10]): noncompetitive antagonism
Ke DOP (antagonist potency) (DOP receptor [14]): 79.3 ± 9.3 ^f nM
EC50 (NOP receptor [6]): > 10000 nM
intrinsic (agonist) activity in [35S]GTPγS assay at any of the opioid receptors (NOP receptor [6]): no intrinsic activity
[35S]GTPγS NOP % stim (NOP receptor [6]): 0%
intrinsic activity in [35S]GTPγS functional assay at NOP (NOP receptor [6]; compound alone): no intrinsic activity

Cc1cccc2c1CC[C@H](CN1CCC(c3c(Cl)cccc3Cl)CC1)C[C@@H]2O [SB-612111, (−)-cis-1-methyl-7-[[4-(2,6-dichlorophenyl)piperidin-1-yl]methyl]-6,7,8,9-tetrahydro-5H-benzocyclohepten-5-ol, reference compound]
[35S]GTPγS NOP % stim (NOP receptor [6]): 0%
